Laboratory results published in ChEMBL document CHEMBL3044834, “Novel protoporphyrinogen oxidase inhibitors: 3H-pyrazolo[3,4-d][1,2,3]triazin-4-one derivatives” (J Agric Food Chem, 2008).

Assays:
Assay type in all cases: functional
[1] = system: Amaranthus retroflexus; test: Herbicidal activity against Amaranthus retroflexus assessed as inhibition of fresh weed plant weight at 187.5 g/ha using pre-emergence treatment protocol
[2] = system: Echinochloa crus-galli; test: Herbicidal activity against Echinochloa crus-galli (barnyard grass) assessed as inhibition of fresh weed plant weight at 187.5 g/ha using post-emergence treatment protocol
How it was run: (§1)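 Test compounds made up as emulsions by dissolving in 100 µL N,N-dimethylformamide, then adding a little Tween 20 and water. For post-emergence, weed seedlings at one leaf and one stem were sprayed at the same rates as the pre-emergence test. Fresh weight was recorded 15 days after treatment and expressed as percent inhibition versus controls. All treatments were run in triplicate.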

[3] = system: Echinochloa crus-galli; test: Herbicidal activity against Echinochloa crus-galli (barnyard grass) assessed as inhibition of fresh weed plant weight at 1500 g/ha using post-emergence treatment protocol; how it was run: as §1
[4] = system: Echinochloa crus-galli; test: Herbicidal activity against Echinochloa crus-galli (barnyard grass) assessed as inhibition of fresh weed plant weight at 750 g/ha using post-emergence treatment protocol; how it was run: as §1
[5] = system: Brassica rapa subsp. oleifera; test: Herbicidal activity against Brassica rapa subsp. oleifera assessed as inhibition of fresh weed plant weight at 375 g/ha using post-emergence treatment protocol; how it was run: as §1
[6] = system: Brassica rapa subsp. oleifera; test: Herbicidal activity against Brassica rapa subsp. oleifera assessed as inhibition of fresh weed plant weight at 750 g/ha using pre-emergence treatment protocol
[7] = system: Digitaria sanguinalis; test: Herbicidal activity against Digitaria sanguinalis (hairy crabgrass) assessed as inhibition of fresh weed plant weight at 750 g/ha using post-emergence treatment protocol; how it was run: as §1
[8] = system: Brassica rapa subsp. oleifera; test: Herbicidal activity against Brassica rapa subsp. oleifera assessed as inhibition of fresh weed plant weight at 375 g/ha using pre-emergence treatment protocol
[9] = system: Amaranthus retroflexus; test: Herbicidal activity against Amaranthus retroflexus assessed as inhibition of fresh weed plant weight at 1500 g/ha using post-emergence treatment protocol; how it was run: as §1
[10] = system: Brassica rapa subsp. oleifera; test: Herbicidal activity against Brassica rapa subsp. oleifera assessed as inhibition of fresh weed plant weight at 187.5 g/ha using pre-emergence treatment protocol
[11] = system: Amaranthus retroflexus; test: Herbicidal activity against Amaranthus retroflexus assessed as inhibition of fresh weed plant weight at 750 g/ha using post-emergence treatment protocol; how it was run: as §1
[12] = system: Echinochloa crus-galli; test: Herbicidal activity against Echinochloa crus-galli (barnyard grass) assessed as inhibition of fresh weed plant weight at 375 g/ha using pre-emergence treatment protocol; how it was run: as §1
[13] = system: Amaranthus retroflexus; test: Herbicidal activity against Amaranthus retroflexus assessed as inhibition of fresh weed plant weight at 187.5 g/ha using post-emergence treatment protocol; how it was run: as §1
[14] = system: Digitaria sanguinalis; test: Herbicidal activity against Digitaria sanguinalis (hairy crabgrass) assessed as inhibition of fresh weed plant weight at 375 g/ha using pre-emergence treatment protocol
[15] = system: Echinochloa crus-galli; test: Herbicidal activity against Echinochloa crus-galli (barnyard grass) assessed as inhibition of fresh weed plant weight at 375 g/ha using post-emergence treatment protocol; how it was run: as §1
[16] = system: Brassica rapa subsp. oleifera; test: Herbicidal activity against Brassica rapa subsp. oleifera assessed as inhibition of fresh weed plant weight at 750 g/ha using post-emergence treatment protocol; how it was run: as §1
[17] = system: Digitaria sanguinalis; test: Herbicidal activity against Digitaria sanguinalis (hairy crabgrass) assessed as inhibition of fresh weed plant weight at 187.5 g/ha using post-emergence treatment protocol; how it was run: as §1
[18] = system: Amaranthus retroflexus; test: Herbicidal activity against Amaranthus retroflexus assessed as inhibition of fresh weed plant weight at 375 g/ha using pre-emergence treatment protocol
[19] = system: Echinochloa crus-galli; test: Herbicidal activity against Echinochloa crus-galli (barnyard grass) assessed as inhibition of fresh weed plant weight at 187.5 g/ha using pre-emergence treatment protocol; how it was run: as §1
[20] = system: Digitaria sanguinalis; test: Herbicidal activity against Digitaria sanguinalis (hairy crabgrass) assessed as inhibition of fresh weed plant weight at 375 g/ha using post-emergence treatment protocol; how it was run: as §1
[21] = system: Echinochloa crus-galli; test: Herbicidal activity against Echinochloa crus-galli (barnyard grass) assessed as inhibition of fresh weed plant weight at 1500 g/ha using pre-emergence treatment protocol
[22] = system: Brassica rapa subsp. oleifera; test: Herbicidal activity against Brassica rapa subsp. oleifera assessed as inhibition of fresh weed plant weight at 1500 g/ha using post-emergence treatment protocol; how it was run: as §1
[23] = system: Digitaria sanguinalis; test: Herbicidal activity against Digitaria sanguinalis (hairy crabgrass) assessed as inhibition of fresh weed plant weight at 1500 g/ha using pre-emergence treatment protocol
[24] = system: Echinochloa crus-galli; test: Herbicidal activity against Echinochloa crus-galli (barnyard grass) assessed as inhibition of fresh weed plant weight at 750 g/ha using pre-emergence treatment protocol
[25] = system: Brassica rapa subsp. oleifera; test: Herbicidal activity against Brassica rapa subsp. oleifera assessed as inhibition of fresh weed plant weight at 187.5 g/ha using post-emergence treatment protocol; how it was run: as §1
[26] = system: Digitaria sanguinalis; test: Herbicidal activity against Digitaria sanguinalis (hairy crabgrass) assessed as inhibition of fresh weed plant weight at 187.5 g/ha using pre-emergence treatment protocol
[27] = system: Amaranthus retroflexus; test: Herbicidal activity against Amaranthus retroflexus assessed as inhibition of fresh weed plant weight at 375 g/ha using post-emergence treatment protocol; how it was run: as §1
[28] = system: Digitaria sanguinalis; test: Herbicidal activity against Digitaria sanguinalis (hairy crabgrass) assessed as inhibition of fresh weed plant weight at 750 g/ha using pre-emergence treatment protocol
[29] = system: Digitaria sanguinalis; test: Herbicidal activity against Digitaria sanguinalis (hairy crabgrass) assessed as inhibition of fresh weed plant weight at 1500 g/ha using post-emergence treatment protocol; how it was run: as §1
[30] = system: Amaranthus retroflexus; test: Herbicidal activity against Amaranthus retroflexus assessed as inhibition of fresh weed plant weight at 1500 g/ha using pre-emergence treatment protocol
[31] = system: Brassica rapa subsp. oleifera; test: Herbicidal activity against Brassica rapa subsp. oleifera assessed as inhibition of fresh weed plant weight at 1500 g/ha using pre-emergence treatment protocol
[32] = system: Amaranthus retroflexus; test: Herbicidal activity against Amaranthus retroflexus assessed as inhibition of fresh weed plant weight at 750 g/ha using pre-emergence treatment protocol; how it was run: as §1

Structure (SMILES)	inhibition at 187.5 g/ha [1] [%]	inhibition at 187.5 g/ha [2] [%]	inhibition at 1500 g/ha [3] [%]	inhibition at 750 g/ha [4] [%]	inhibition at 375 g/ha [5] [%]	inhibition at 750 g/ha [6] [%]	inhibition at 750 g/ha [7] [%]	inhibition at 375 g/ha [8] [%]	inhibition at 1500 g/ha [9] [%]	inhibition at 187.5 g/ha [10] [%]	inhibition at 750 g/ha [11] [%]	inhibition at 375 g/ha [12] [%]	inhibition at 187.5 g/ha [13] [%]	inhibition at 375 g/ha [14] [%]	inhibition at 375 g/ha [15] [%]	inhibition at 750 g/ha [16] [%]	inhibition at 187.5 g/ha [17] [%]	inhibition at 375 g/ha [18] [%]	inhibition at 187.5 g/ha [19] [%]	inhibition at 375 g/ha [20] [%]	other results
C#CCOc1cc(-n2nnc3nn(CC=C)cc3c2=O)c(F)cc1Cl	41	0	20.3	9.3	18.9	37.3	13.9	25.4	100	16.4	100	0	22	6.5	0.5	36.6	0	90.2	0	8.3	inhibition at 1500 g/ha [21]: 40.9%; inhibition at 1500 g/ha [22]: 70.3%; inhibition at 1500 g/ha [23]: 79.6%; inhibition at 750 g/ha [24]: 19.5%; inhibition at 187.5 g/ha [25]: 2.9%; inhibition at 187.5 g/ha [26]: 2.2%; inhibition at 375 g/ha [27]: 100%; inhibition at 750 g/ha [28]: 47.8%; inhibition at 1500 g/ha [29]: 36.1%; inhibition at 1500 g/ha [30]: 100%; inhibition at 1500 g/ha [31]: 65.8%; inhibition at 750 g/ha [32]: 93.4%
C=CCOc1cc(-n2nnc3nn(CC=C)cc3c2=O)c(F)cc1Cl	100	14.1	35.8	18	8.6	23.9	44.4	13.4	100	3	100	18.4	36.6	4.3	16.1	32.6	22.2	100	0	33.3	inhibition at 1500 g/ha [21]: 39.6%; inhibition at 1500 g/ha [22]: 60.8%; inhibition at 1500 g/ha [23]: 18%; inhibition at 750 g/ha [24]: 22.1%; inhibition at 187.5 g/ha [25]: 6.3%; inhibition at 187.5 g/ha [26]: 0%; inhibition at 375 g/ha [27]: 100%; inhibition at 750 g/ha [28]: 8.7%; inhibition at 1500 g/ha [29]: 60.7%; inhibition at 1500 g/ha [30]: 100%; inhibition at 1500 g/ha [31]: 50.7%; inhibition at 750 g/ha [32]: 100%
C#CCN1C(=O)COc2cc(F)c(-n3nnc4nn(CCC)cc4c3=O)cc21	100	10.2	40.9	25.9	18.9	55.2	22.2	45.5	100	16.4	100	5.6	56.1	26.1	11.2	19.4	13.9	100	0	16.7	inhibition at 1500 g/ha [21]: 37.8%; inhibition at 1500 g/ha [22]: 27.9%; inhibition at 1500 g/ha [23]: 51.6%; inhibition at 750 g/ha [24]: 16.9%; inhibition at 187.5 g/ha [25]: 11.4%; inhibition at 187.5 g/ha [26]: 0%; inhibition at 375 g/ha [27]: 100%; inhibition at 750 g/ha [28]: 32.6%; inhibition at 1500 g/ha [29]: 43.8%; inhibition at 1500 g/ha [30]: 100%; inhibition at 1500 g/ha [31]: 75.1%; inhibition at 750 g/ha [32]: 100%
C=CCN1C(=O)COc2cc(F)c(-n3nnc4nn(CCC)cc4c3=O)cc21	27.9	0	11.2	5.4	29.1	69.4	0	55.2	100	13.4	100	16	7.3	39.1	2.4	33.7	0	100	10.8	0	inhibition at 1500 g/ha [21]: 60.4%; inhibition at 1500 g/ha [22]: 50.3%; inhibition at 1500 g/ha [23]: 78.6%; inhibition at 750 g/ha [24]: 35.9%; inhibition at 187.5 g/ha [25]: 0%; inhibition at 187.5 g/ha [26]: 4.3%; inhibition at 375 g/ha [27]: 85.4%; inhibition at 750 g/ha [28]: 54.3%; inhibition at 1500 g/ha [29]: 0%; inhibition at 1500 g/ha [30]: 100%; inhibition at 1500 g/ha [31]: 88.7%; inhibition at 750 g/ha [32]: 100%
